According to ChEMBL document CHEMBL2401731, “Synthesis and pharmacological evaluation of 2-aryloxy/arylamino-5-cyanobenzenesulfonylureas as novel thromboxane A₂ receptor antagonists” (Eur J Med Chem, 2013):
The source made the active and inactive calls. The rule behind the calls is not given here.

Assays:
[1] = Antiplatelet activity against human platelets assessed as inhibition of U-46619-induced platelet aggregation at 1 uM after 1 min; assay type: functional, cell-based
In short: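 Human platelet-rich plasma is taken from donors free of medication for at least 14 days, obtained at 100×g for 10 min, and adjusted to […] with platelet-poor plasma. Platelets incubated with test sample or 0.1% DMSO at 37 °C for 1 min, then U-46619 added to trigger aggregation. Aggregation measured by light transmission. Means ± SD, n ≥ 2.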

Platelet = assay: Antiplatelet activity against human platelets assessed as inhibition of U-46619-induced platelet aggregation at 10 uM after 1 min; assay type: functional, cell-based
Thromboxane A2 receptor [2] = molecular target: T1, Thromboxane A2 receptor (Homo sapiens, UniProt P21731); assay: Antagonist activity at human thromboxane A2 receptor alpha over-expressed in HEK293 cells assessed as inhibition of U-46619-induced intracellular calcium mobilization by fluorescence assay; assay type: functional, cell-based
T1 sequence (P21731 whole entry): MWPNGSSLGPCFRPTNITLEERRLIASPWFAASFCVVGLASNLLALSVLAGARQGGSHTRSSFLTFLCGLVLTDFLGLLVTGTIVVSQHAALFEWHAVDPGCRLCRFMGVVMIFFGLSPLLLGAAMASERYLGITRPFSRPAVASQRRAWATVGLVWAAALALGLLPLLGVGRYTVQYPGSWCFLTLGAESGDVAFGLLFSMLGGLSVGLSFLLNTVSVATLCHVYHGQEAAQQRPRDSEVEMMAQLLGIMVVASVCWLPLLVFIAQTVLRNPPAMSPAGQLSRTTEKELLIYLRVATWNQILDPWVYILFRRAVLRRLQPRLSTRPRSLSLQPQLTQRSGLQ
In short: (§1)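 HEK293 cells stably expressing HA-tagged TPα or TPβ, grown in DMEM/10% FBS. Trypsinized cells washed in Krebs-HEPES buffer, pH 7.4, loaded 1 h with Fluo-4/AM, rinsed, 150,000 cells/well. Compound at 10^-9 to 10^-5 M final, then stimulated with U-46619. Fluorescence read at 538 nm, calibrated to [Ca2+]i with Triton X-100/EGTA. IC50 from concentration-response curves, three independent experiments.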

Thromboxane A2 receptor [3] = molecular target: T1, Thromboxane A2 receptor; assay: Antagonist activity at human thromboxane A2 receptor beta over-expressed in HEK293 cells assessed as inhibition of U-46619-induced intracellular calcium mobilization mobilization by fluorescence assay; assay type: functional, cell-based; in short: as §1
Homo sapiens = organism: Homo sapiens; assay: Selectivity index, ratio of IC50 for human thromboxane A2 receptor alpha to IC50 for human thromboxane A2 receptor beta
In short: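 IC50 at TPα divided by IC50 at TPβ. Both IC50s come from U-46619-stimulated Fluo-4 calcium mobilization in HEK293 cells stably expressing each isoform. Mean ± SD of three separate experiments.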

| SMILES | IC50 [1] [nM] | inhibition (Platelet) | IC50 (Thromboxane A2 receptor [2]) [µM] | IC50 (Thromboxane A2 receptor [3]) [µM] | Ratio IC50 (Homo sapiens) |
| --- | --- | --- | --- | --- | --- |
| Cc1ccccc1Nc1ccc(C#N)cc1S(=O)(=O)NC(=O)NC(C)(C)C | 971 | Active | 2.75 | 4.78 | – |
| CC(C)NC(=O)NS(=O)(=O)c1cc(C#N)ccc1Nc1ccc(F)cc1 | – | – | 8.17 | 7.83 | 1.04 |
| CCCCCNC(=O)NS(=O)(=O)c1cc(C#N)ccc1Oc1ccc(C)cc1 | – | Active | 0.9 | 0.63 | 1.4 |
| CCCCCNC(=O)NS(=O)(=O)c1cc(C#N)ccc1Oc1cccc(C)c1 | – | Active | 1.33 | 0.68 | 2 |
| Cc1ccccc1Oc1ccc(C#N)cc1S(=O)(=O)NC(=O)NC(C)C | – | Active | 8.68 | 6.13 | 1.4 |
| Cc1cccc(Oc2ccc(C#N)cc2S(=O)(=O)NC(=O)NC(C)C)c1 | – | Active | 2.38 | 1.69 | 1.4 |
| CCCCCNC(=O)NS(=O)(=O)c1cc(C#N)ccc1Nc1ccccc1C | – | Active | 3.19 | 7.85 | 0.4 |
| CC(C)NC(=O)NS(=O)(=O)c1cc(C#N)ccc1Oc1ccc(F)cc1 | – | – | 9.62 | 9.3 | 1 |
| CCCCCNC(=O)NS(=O)(=O)c1cc(C#N)ccc1Nc1ccc(C)cc1 | – | Active | 1.04 | 2.06 | 0.5 |
| Cc1ccccc1Oc1ccc(C#N)cc1S(=O)(=O)NC(=O)NC(C)(C)C | 966 | Active | 3.69 | 1.47 | – |
| CC(C)NC(=O)NS(=O)(=O)c1cc(C#N)ccc1Oc1ccc(I)cc1 | – | – | 9.52 | 9.49 | 1 |
| CC(C)(C)NC(=O)NS(=O)(=O)c1cc(C#N)ccc1Nc1ccc(F)cc1 | – | – | 4.64 | 4.91 | 0.95 |
| Cc1ccc(Nc2ccc([N+](=O)[O-])cc2S(=O)(=O)NC(=O)NC(C)(C)C)cc1 | 509 | – | 0.7 | 0.62 | 1.1 |
| Cc1cccc(Oc2ccc(C#N)cc2S(=O)(=O)NC(=O)NC(C)(C)C)c1 | 705 | Active | 1.05 | 0.69 | – |
| Cc1ccc(Oc2ccc(C#N)cc2S(=O)(=O)NC(=O)NC(C)(C)C)cc1 | 649 | Active | 0.75 | 0.68 | – |
| CC(C)NC(=O)NS(=O)(=O)c1cc(C#N)ccc1Oc1ccc(Br)cc1 | – | – | 9.47 | 9.13 | 1 |
| CCCCCNC(=O)NS(=O)(=O)c1cc(C#N)ccc1Oc1ccc(F)cc1 | – | – | 9.43 | 9.53 | 0.9 |

| SMILES | IC50 [1] [nM] | inhibition (Platelet) | IC50 (Thromboxane A2 receptor [2]) [µM] | IC50 (Thromboxane A2 receptor [3]) [µM] | Ratio IC50 (Homo sapiens) |
| --- | --- | --- | --- | --- | --- |
| Cc1cccc(Nc2ccc(C#N)cc2S(=O)(=O)NC(=O)NC(C)C)c1 | – | Active | 9.5 | 9.11 | 1 |
| Cc1cccc(Nc2ccc(C#N)cc2S(=O)(=O)NC(=O)NC(C)(C)C)c1 | 726 | Active | 1.59 | 2.2 | 0.7 |
| CC(C)NC(=O)NS(=O)(=O)c1cc(C#N)ccc1Oc1ccc(Cl)cc1 | – | – | 9.46 | 8.49 | 1.1 |
| CCCCCNC(=O)NS(=O)(=O)c1cc(C#N)ccc1Oc1ccc(Br)cc1 | – | – | 8.52 | 9.54 | 0.9 |
| CC(C)(C)NC(=O)NS(=O)(=O)c1cc(C#N)ccc1Oc1ccc(Br)cc1 | – | – | 5.88 | 5.31 | 1.1 |
| CCCCCNC(=O)NS(=O)(=O)c1cc(C#N)ccc1Nc1cccc(C)c1 | – | Active | 2.95 | 2.33 | 1.3 |
| CCCCCNC(=O)NS(=O)(=O)c1cc(C#N)ccc1Oc1ccccc1C | – | Active | 2.24 | 1.78 | 1.3 |
| Cc1ccccc1Nc1ccc(C#N)cc1S(=O)(=O)NC(=O)NC(C)C | – | Active | 7.24 | 10.1 | 0.7 |
| CC(C)(C)NC(=O)NS(=O)(=O)c1cc(C#N)ccc1Oc1ccc(F)cc1 | – | – | 4.35 | 3.89 | 1.2 |
| CC(C)(C)NC(=O)NS(=O)(=O)c1cc(C#N)ccc1Oc1ccc(Cl)cc1 | – | – | 5.64 | 5.27 | 1.1 |
| CCCCCNC(=O)NS(=O)(=O)c1cc(C#N)ccc1Nc1ccc(F)cc1 | – | – | 6.78 | 6.45 | 1.05 |
| CCCCCNC(=O)NS(=O)(=O)c1cc(C#N)ccc1Oc1ccc(Cl)cc1 | – | – | 8.64 | 8.72 | 0.9 |
| Cc1ccc(Oc2ccc(C#N)cc2S(=O)(=O)NC(=O)NC(C)C)cc1 | – | Active | 3.05 | 1.35 | 2.3 |
| CCCCCNC(=O)NS(=O)(=O)c1cc(C#N)ccc1Oc1ccc(I)cc1 | – | – | 9.52 | 9.49 | 1 |
| CC(C)(C)NC(=O)NS(=O)(=O)c1cc(C#N)ccc1Oc1ccc(I)cc1 | – | – | 5.52 | 5.54 | 0.9 |
| Cc1ccc(Nc2ccc(C#N)cc2S(=O)(=O)NC(=O)NC(C)(C)C)cc1 | 504 | Active | 0.85 | 1.04 | – |
| Cc1ccc(Nc2ccc(C#N)cc2S(=O)(=O)NC(=O)NC(C)C)cc1 | – | Active | 4.11 | 4.22 | 0.9 |
